As a reminder, the MIC50 is the lowest concentration that inhibits either 50% of growth or 50% of the strains tested, depending on the study. Lower therefore signals higher susceptibility.

Here are results for two compounds from ChEMBL document CHEMBL1157762, “Sequence inversion and phenylalanine surrogates at the beta-turn enhance the antibiotic activity of gramicidin S” (J Med Chem, 2010).

≈ marks a conversion by molar mass, not a printed value. Where a SMILES comes first, the peptide text is derived from it.

The test system of data set [1] is Staphylococcus aureus. As to the kind of experiment: Antibacterial activity against Staphylococcus aureus CECT 240 after 24 hrs by turbidimetry. Type of data set: functional. The conditions noted are these: CECT 240, 24 h. A digest of the protocol: (§1)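 Frozen stocks thawed and grown two days in cation-adjusted Mueller-Hinton II broth at 37 °C. Exponential-phase cells washed twice in PBS pH 7.0 and resuspended in the same broth at 5 × 10^5 CFU/mL. Incubated 24 h at 37 °C with peptide, growth read by turbidity at 600 nm. Two experiments, triplicate samples. MIC50 taken as lowest concentration giving 50% growth inhibition versus untreated control.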

A short description of data set [2]: Therapeutic index, ratio of HC50 for sheep erythrocytes to MIC50 for polymyxin E-resistant Acinetobacter baumannii ATCC 19606.
Data set [3] relates to Listeria monocytogenes. Put plainly: Antibacterial activity against Listeria monocytogenes CECT 4032 after 24 hrs by turbidimetry. In kind it is functional. The conditions noted are these: CECT 4032, 24 h. An outline of the steps:
as §1

The compound `CC(C)C[C@@H]1NC(=O)[C@H](CCCN)NC(=O)[C@H](C(C)C)NC(=O)[C@@H]2Cc3ccccc3CN2C(=O)[C@H]2CCCN2C(=O)[C@H](CC(C)C)NC(=O)[C@H](CCCN)NC(=O)[C@H](C(C)C)NC(=O)[C@@H]2Cc3ccccc3CN2C(=O)[C@H]2CCCN2C1=O` (HELM PEPTIDE1{L.[dP].[Tic].V.[Orn].L.[dP].[Tic].V.[Orn]}$PEPTIDE1,PEPTIDE1,1:R1-10:R2$$$V2.0) displayed an MIC50 in data set [1] of 2.4 µM (≈ 2.8 µg/mL).

`CC(C)C[C@@H]1NC(=O)[C@H](CCCN)NC(=O)[C@H](C(C)C)NC(=O)[C@H](C2c3ccccc3-c3ccccc32)NC(=O)[C@H]2CCCN2C(=O)[C@H](CC(C)C)NC(=O)[C@H](CCCN)NC(=O)[C@H](C(C)C)NC(=O)[C@H](C2c3ccccc3-c3ccccc32)NC(=O)[C@H]2CCCN2C1=O` (HELM PEPTIDE1{L.[dP].[O=C([C@@H](N[*:1])C1c2ccccc2-c2ccccc21)[*:2]].V.[Orn].L.[dP].[O=C([C@@H](N[*:1])C1c2ccccc2-c2ccccc21)[*:2]].V.[Orn]}$PEPTIDE1,PEPTIDE1,1:R1-10:R2$$$V2.0): in data set [2], the selectivity ratio was 0.1. In data set [3], the MIC50 worked out at 2.2 µM (≈ 2.84 µg/mL).
